Most compounds without a hit are left out; they make up all but 2.9% or so of the library.
S1P3 ag: activates the human S1P3 receptor. actives 0.1% (n = 60,000). S1P3 NFAT-BLA reporter cells, agonism, FRET ratio; relative to 1 µM S1P, basal subtracted. activation, % at 4.5 µM. AID 373;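 active = activation above the screen-wide mean plus 3 SD, cut at about 4.5% in these data, passing the limit was not always enough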
Target sequence (Q99500 whole entry, looked up): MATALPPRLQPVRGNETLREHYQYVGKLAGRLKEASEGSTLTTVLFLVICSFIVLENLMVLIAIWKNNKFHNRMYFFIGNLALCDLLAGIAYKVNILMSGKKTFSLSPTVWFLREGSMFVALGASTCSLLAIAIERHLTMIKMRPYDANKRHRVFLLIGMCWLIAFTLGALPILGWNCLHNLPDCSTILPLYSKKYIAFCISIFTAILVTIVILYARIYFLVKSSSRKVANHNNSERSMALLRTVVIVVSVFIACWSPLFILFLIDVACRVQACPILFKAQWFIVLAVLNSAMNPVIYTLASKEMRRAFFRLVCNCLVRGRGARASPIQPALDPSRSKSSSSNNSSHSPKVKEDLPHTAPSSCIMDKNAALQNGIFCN
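Material: Human S1P3 NFAT-BLA reporter CHO cells | Incubation: Overnight plating, 4 h compound 37 °C, 2 h substrate RT | Signal: FRET β-lactamase substrate fluorescence, excitation 405 nm, 460/535 nm emission ratio, background-subtracted | Compound: 4.5 µM final, single dose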
5HT1E antag: antagonists of human 5-HT1E serotonin receptor; P28566; CHO 5-HT1E Ga15 NFAT-bla reporter, FRET, antagonist; inhibition, % at 6 µM; actives 0.99% (n = 65,000); AID 571;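 active = inhibition above a set limit, the mean inhibition across every tested compound plus 3 SD, cut at about 29% in these data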;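 also: signal is the 460 over 535 nm emission ratio of beta-lactamase substrate; 0% = agonist plus DMSO wells and 100% = wells without agonist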
HTR1E agonist: agonists of human 5-HT1E serotonin receptor; AID 574; actives 0.69% (n = 65,000); CHO 5-HT1E Ga15 NFAT-bla reporter, FRET; 0% DMSO wells, 100% control agonist wells; activation, % at 6 µM;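 active = activation above a set limit, the screen-wide mean activation plus 3 SD, cut at about 8.5% in these data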;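 also: 100% = positive control agonist at 1 µM giving full maximal response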
5-HT1A blocker: 5-HT1a (human) receptor antagonism | actives 0.68% (n = 62,000) | CHO 5-HT1a Ga15 NFAT-bla reporter, antagonist mode | inhibition, % at 10 µM | P08908 | AID 612;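 active = inhibition above the mean of all tested compounds plus 3 SD, cut at about 43% in these data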;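 also: receptor stimulated by 5-CT agonist at 100 nM near EC80; beta-lactamase reporter measured by ratiometric fluorescence of a cleavable substrate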
5HT1a ag: 5-HT1a (human) receptor agonism | P08908 | CHO 5-HT1a Ga15 NFAT-bla reporter, FRET ratio; 0% basal, 100% maximal reference agonist | activation, % at 10 µM | actives 0.56% (n = 65,000) | AID 567;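 active = activation above the screen-wide mean activation plus 3 SD, cut at about 19% in these data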;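 also: 0% = DMSO wells and 100% = 5-CT at EC100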
S1P1 ag-PAM: agonists and agonism potentiators of human S1P1 receptor. P21453. S1P1 CRE-bla cells, forskolin, beta-lactamase FRET, potentiator mode; S1P1 agonist co-added at EC20, 2 nM; 100% = saturating reference agonist, 0% = basal. activation, % at 9.5 µM. actives 0.57% (n = 56,000);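 active = activation above a cutoff set at the mean activation of all tested compounds plus 3 SD, cut at about 54% in these data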;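 also: forskolin at 4 µM as EC80 and the EC20 agonist is SEW2871; 100% = SEW2871 at its EC100 plus forskolin at EC80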
* hit, by the source's call.

C=CCc1ccccc1OCC(O)CN1CCN(c2ccc(C)cc2)CC1 (stereo not given) was read as S1P3 ag -1, 5HT1E antag 6, HTR1E agonist 0, 5-HT1A blocker 73*, 5HT1a ag -1 and S1P1 ag-PAM -8.
For C=CCc1ccccc1OCC(O)CNC (stereo not given) the results were S1P3 ag 0, 5HT1E antag -4, HTR1E agonist 9.4*, 5-HT1A blocker 7, 5HT1a ag 0 and S1P1 ag-PAM -15.
Screening O=C1C2=C(Nc3ccccc3SC2c2ccco2)c2ccccc21 (stereo not given) returned S1P3 ag -2, 5HT1E antag 8, HTR1E agonist 0, 5-HT1A blocker 70*, 5HT1a ag -1 and S1P1 ag-PAM 9.
CCOCCCNC(=O)CN1CCN(Cc2ccccc2C)C1=O was read as S1P3 ag 0, 5HT1E antag -3, HTR1E agonist -1, 5-HT1A blocker 9, 5HT1a ag -5 and S1P1 ag-PAM -6.
Screening Nc1nonc1C(=O)OCC(=O)N1CCCCC1 returned S1P3 ag 0, 5HT1E antag 6, HTR1E agonist 1, 5-HT1A blocker 5, 5HT1a ag 0 and S1P1 ag-PAM 4.
`COc1ccc(Nc2nc(Nc3ccc(OC)cc3)nc(-n3[nH]c(=O)c(C)c3C)n2)cc1` gave S1P3 ag 17*, 5HT1E antag -34, HTR1E agonist 15*, 5HT1a ag 34* and S1P1 ag-PAM -103.
Cc1cc(-c2nn3c(-c4ccccc4)nnc3s2)c2ccccc2n1 was read as S1P3 ag 0, 5HT1E antag 30*, HTR1E agonist 2, 5-HT1A blocker 0, 5HT1a ag -1 and S1P1 ag-PAM -111.
Screening CCNc1oc(COc2cccc(C)c2)nc1C#N returned 5HT1E antag -3, HTR1E agonist 0, 5-HT1A blocker 16 and 5HT1a ag -4.
For c1ccc(Oc2ccc(-n3cnnn3)cc2)cc1 the results were S1P3 ag -1, 5HT1E antag 29*, HTR1E agonist -3, 5-HT1A blocker 9, 5HT1a ag 0 and S1P1 ag-PAM -3.
`COc1cc(S(=O)(=O)N2CCN(c3ccccc3F)CC2)ccc1Cl` gave S1P3 ag -1, 5HT1E antag -1, HTR1E agonist 0, 5-HT1A blocker -5, 5HT1a ag 21* and S1P1 ag-PAM -4.
Cc1ccccc1OCCCCc1c(C)n[nH]c1C was read as S1P3 ag -2, 5HT1E antag 9, HTR1E agonist 0, 5-HT1A blocker 15, 5HT1a ag -3 and S1P1 ag-PAM 131*.
O=C(CSCc1cccc(Br)c1)N1CCOCC1 was read as S1P3 ag -1, 5HT1E antag -3, HTR1E agonist 0, 5-HT1A blocker -5, 5HT1a ag -3 and S1P1 ag-PAM 2.
Screening COc1ccccc1NC(=O)CSc1ncnc2c1oc1ccccc12 returned S1P3 ag -1, 5HT1E antag 36*, HTR1E agonist 0, 5-HT1A blocker -2, 5HT1a ag 1 and S1P1 ag-PAM -26.
COc1cccc(-c2nc(N3CCN(Cc4ccccc4)CC3)c3ccccc3n2)c1O was read as S1P3 ag 0, 5HT1E antag -37, HTR1E agonist 1, 5HT1a ag 1 and S1P1 ag-PAM 9.
Screening C=CCn1cnc2c(c1=O)c1nc3ccccc3nc1n2-c1ccc(Cl)cc1 returned S1P3 ag -4, 5HT1E antag -1, HTR1E agonist 0, 5HT1a ag 1 and S1P1 ag-PAM 10.
Screening CCOC(=O)C(C(C)=O)c1c(Br)c(O)c(O)c2c(C(=O)c3ccc(C)cc3)coc12 (stereo not given) returned S1P3 ag -1, 5HT1E antag 17, HTR1E agonist 0, 5-HT1A blocker 45*, 5HT1a ag -2 and S1P1 ag-PAM 48.
For CC(C)OC(=O)CSc1nc(N)c(C#N)c(-c2cccs2)c1C#N the results were S1P3 ag -2, 5HT1E antag 44*, HTR1E agonist 0, 5-HT1A blocker -10, 5HT1a ag 0 and S1P1 ag-PAM 59.
